From ChEMBL document CHEMBL5303300, “EUbOPEN Chemogenomics Library - Multiplex” (2023)
“And” between values parts separate entries of the source, which are not always exact repeats. Identical values can stand only once.

System: U2OS
Assay: Multiplex assay against U2OS
Assay type: toxicity, cell-based
Details: human, number of replicates 2
Procedure, shortened: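 Phenotypes for tubulin, mitochondrial mass and membrane permeability are expressed as per cents of healthy-nucleus cells. Cells were stained live at seeding with Hoechst33342, BioTracker Green Microtubule Cytoskeleton Dye, MitoTracker Red and Annexin V Alexa Fluor 680, then imaged after compound addition on a CQ1 microscope at 37°C and 5% CO2. Machine-learning gating in CellPathfinder separated Hoechst high-intensity objects from normal cells, divided normal cells by nuclear state (healthy, pyknosed, fragmented) and divided pyknosed cells into mitotic or apoptotic.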

[1] = 12 h, 1 µM, compound concentration 1 uM
[2] = 12 h, 10 µM, compound concentration 10 uM
[3] = 24 h, 1 µM, compound concentration 1 uM
[4] = 24 h, 10 µM, compound concentration 10 uM
[5] = 48 h, 1 µM, compound concentration 1 uM
[6] = 48 h, 10 µM, compound concentration 10 uM

COc1ccc(F)c(F)c1C(=O)c1cnc(NC2CCN(S(C)(=O)=O)CC2)nc1N [RG-547]
Population Apoptotic (%) [1]: 25% and 66% | Population Fragmented Nuclei (%) [1]: 21% and 7% | Population Healthy Nuclei (%) [1]: 68% and 81% | Population Hoechst High Intensity Objects (%) [1]: 0% and 1% | Population Membrane Permeable-Phenotype (%) [1]: 7% and 3% | Population Mitochondria Different-Phenotype (%) [1]: 3% and 2% | Population Mitotic Cells (%) [1]: 75% and 33% | Population Normal (%) [1]: 100% and 98% | Population Pyknosed Nuclei (%) [1]: 10% | Population Tubulin-Different-Phenotype (%) [1]: 69% and 80% | Population Apoptotic (%) [2]: 77% and 70% | Population Fragmented Nuclei (%) [2]: 20% and 12% | Population Healthy Nuclei (%) [2]: 44% and 42% | Population Hoechst High Intensity Objects (%) [2]: 0% and 1% | Population Membrane Permeable-Phenotype (%) [2]: 9% and 14% | Population Mitochondria Different-Phenotype (%) [2]: 0% and 6% | Population Mitotic Cells (%) [2]: 22% and 30% | Population Normal (%) [2]: 100% and 98% | Population Pyknosed Nuclei (%) [2]: 36% and 44% | Population Tubulin-Different-Phenotype (%) [2]: 72% and 57% | Population Apoptotic (%) [3]: 57% and 70% | Population Fragmented Nuclei (%) [3]: 13% and 9% | Population Healthy Nuclei (%) [3]: 66% and 77% | Population Hoechst High Intensity Objects (%) [3]: 0% | Population Membrane Permeable-Phenotype (%) [3]: 4% | Population Mitochondria Different-Phenotype (%) [3]: 4% and 3% | Population Mitotic Cells (%) [3]: 42% and 30% | Population Normal (%) [3]: 100% and 99% | Population Pyknosed Nuclei (%) [3]: 19% and 12% | Population Tubulin-Different-Phenotype (%) [3]: 66% and 79% | Population Apoptotic (%) [4]: 85% | Population Fragmented Nuclei (%) [4]: 15% and 12% | Population Healthy Nuclei (%) [4]: 41% and 32% | Population Hoechst High Intensity Objects (%) [4]: 0% and 2% | Population Membrane Permeable-Phenotype (%) [4]: 21% and 12% | Population Mitochondria Different-Phenotype (%) [4]: 21% and 12% | Population Mitotic Cells (%) [4]: 15% and 14% | Population Normal (%) [4]: 100% and 97% | Population Pyknosed Nuclei (%) [4]: 43% and 54% | Population Tubulin-Different-Phenotype (%) [4]: 68% and 72% | Population Apoptotic (%) [5]: 85% | Population Fragmented Nuclei (%) [5]: 30% and 20% | Population Healthy Nuclei (%) [5]: 39% and 65% | Population Hoechst High Intensity Objects (%) [5]: 0% | Population Membrane Permeable-Phenotype (%) [5]: 11% and 2% | Population Mitochondria Different-Phenotype (%) [5]: 5% and 1% | Population Mitotic Cells (%) [5]: 14% | Population Normal (%) [5]: 100% and 99% | Population Pyknosed Nuclei (%) [5]: 30% and 13% | Population Tubulin-Different-Phenotype (%) [5]: 66% and 75% | Population Apoptotic (%) [6]: 94% and 87% | Population Fragmented Nuclei (%) [6]: 14% and 10% | Population Healthy Nuclei (%) [6]: 11% and 2% | Population Hoechst High Intensity Objects (%) [6]: 5% and 0% | Population Mitotic Cells (%) [6]: 5% and 12% | Population Normal (%) [6]: 94% and 100% | Population Pyknosed Nuclei (%) [6]: 74% and 86% | Population Tubulin-Different-Phenotype (%) [6]: 88% and 100%

CN(C)CCCNc1ccnc(Nc2cccc(Cl)c2)n1
Population Apoptotic (%) [1]: 60% and 50% | Population Fragmented Nuclei (%) [1]: 6% and 5% | Population Healthy Nuclei (%) [1]: 84% and 82% | Population Hoechst High Intensity Objects (%) [1]: 0% | Population Membrane Permeable-Phenotype (%) [1]: 0% | Population Mitochondria Different-Phenotype (%) [1]: 0% | Population Mitotic Cells (%) [1]: 39% and 50% | Population Normal (%) [1]: 100% | Population Pyknosed Nuclei (%) [1]: 9% and 11% | Population Tubulin-Different-Phenotype (%) [1]: 70% and 42% | Population Apoptotic (%) [2]: 50% | Population Fragmented Nuclei (%) [2]: 11% and 17% | Population Healthy Nuclei (%) [2]: 79% and 67% | Population Hoechst High Intensity Objects (%) [2]: 0% | Population Membrane Permeable-Phenotype (%) [2]: 4% and 5% | Population Mitochondria Different-Phenotype (%) [2]: 4% and 5% | Population Mitotic Cells (%) [2]: 50% | Population Normal (%) [2]: 100% | Population Pyknosed Nuclei (%) [2]: 9% and 14% | Population Tubulin-Different-Phenotype (%) [2]: 52% and 42% | Population Apoptotic (%) [3]: 66% and 82% | Population Fragmented Nuclei (%) [3]: 2% and 4% | Population Healthy Nuclei (%) [3]: 91% and 88% | Population Hoechst High Intensity Objects (%) [3]: 0% | Population Membrane Permeable-Phenotype (%) [3]: 0% and 2% | Population Mitochondria Different-Phenotype (%) [3]: 0% and 1% | Population Mitotic Cells (%) [3]: 33% and 17% | Population Normal (%) [3]: 100% | Population Pyknosed Nuclei (%) [3]: 6% and 7% | Population Tubulin-Different-Phenotype (%) [3]: 51% and 74% | Population Apoptotic (%) [4]: 38% and 33% | Population Fragmented Nuclei (%) [4]: 14% and 22% | Population Healthy Nuclei (%) [4]: 67% and 54% | Population Hoechst High Intensity Objects (%) [4]: 0% | Population Membrane Permeable-Phenotype (%) [4]: 2% and 6% | Population Mitochondria Different-Phenotype (%) [4]: 6% and 3% | Population Mitotic Cells (%) [4]: 61% and 66% | Population Normal (%) [4]: 100% | Population Pyknosed Nuclei (%) [4]: 18% and 22% | Population Tubulin-Different-Phenotype (%) [4]: 64% and 48% | Population Apoptotic (%) [5]: 70% and 78% | Population Fragmented Nuclei (%) [5]: 5% and 3% | Population Healthy Nuclei (%) [5]: 81% and 89% | Population Hoechst High Intensity Objects (%) [5]: 0% | Population Membrane Permeable-Phenotype (%) [5]: 0% and 1% | Population Mitochondria Different-Phenotype (%) [5]: 0% | Population Mitotic Cells (%) [5]: 30% and 21% | Population Normal (%) [5]: 100% and 99% | Population Pyknosed Nuclei (%) [5]: 13% and 7% | Population Tubulin-Different-Phenotype (%) [5]: 56% and 80% | Population Apoptotic (%) [6]: 94% and 73% | Population Fragmented Nuclei (%) [6]: 15% and 14% | Population Healthy Nuclei (%) [6]: 47% and 50% | Population Hoechst High Intensity Objects (%) [6]: 3% and 1% | Population Membrane Permeable-Phenotype (%) [6]: 12% and 5% | Population Mitochondria Different-Phenotype (%) [6]: 4% and 5% | Population Normal (%) [6]: 96% and 98% | Population Pyknosed Nuclei (%) [6]: 37% and 34% | Population Tubulin-Different-Phenotype (%) [6]: 62% and 67%
